Measurements as given in ChEMBL document CHEMBL3813675, “Identification of potent and selective retinoic acid receptor gamma (RARγ) antagonists for the treatment of osteoarthritis pain using structure based drug design” (Bioorg Med Chem Lett, 2016).

How the values were obtained:
[1] = molecular target: T1, Retinoic acid receptor RXR-alpha/gamma (Homo sapiens, UniProt P13631+P19793); assay: Displacement of [3H]-TTNPB from RARgamma/RXRalpha (unknown origin) expressed in baculovirus expression system by scintillation proximity assay
T1 sequence (P13631 whole entry): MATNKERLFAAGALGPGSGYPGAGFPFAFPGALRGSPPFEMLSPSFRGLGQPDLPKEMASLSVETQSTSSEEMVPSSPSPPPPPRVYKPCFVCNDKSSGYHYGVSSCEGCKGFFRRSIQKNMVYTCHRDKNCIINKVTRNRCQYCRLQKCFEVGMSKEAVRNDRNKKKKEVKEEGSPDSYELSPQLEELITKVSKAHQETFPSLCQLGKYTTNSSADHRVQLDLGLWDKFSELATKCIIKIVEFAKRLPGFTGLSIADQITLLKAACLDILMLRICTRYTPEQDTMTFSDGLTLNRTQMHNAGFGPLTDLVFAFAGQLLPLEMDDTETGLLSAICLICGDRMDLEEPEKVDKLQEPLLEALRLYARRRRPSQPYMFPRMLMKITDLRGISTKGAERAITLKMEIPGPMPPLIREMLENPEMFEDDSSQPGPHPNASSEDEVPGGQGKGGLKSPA
T1 sequence (P19793 whole entry): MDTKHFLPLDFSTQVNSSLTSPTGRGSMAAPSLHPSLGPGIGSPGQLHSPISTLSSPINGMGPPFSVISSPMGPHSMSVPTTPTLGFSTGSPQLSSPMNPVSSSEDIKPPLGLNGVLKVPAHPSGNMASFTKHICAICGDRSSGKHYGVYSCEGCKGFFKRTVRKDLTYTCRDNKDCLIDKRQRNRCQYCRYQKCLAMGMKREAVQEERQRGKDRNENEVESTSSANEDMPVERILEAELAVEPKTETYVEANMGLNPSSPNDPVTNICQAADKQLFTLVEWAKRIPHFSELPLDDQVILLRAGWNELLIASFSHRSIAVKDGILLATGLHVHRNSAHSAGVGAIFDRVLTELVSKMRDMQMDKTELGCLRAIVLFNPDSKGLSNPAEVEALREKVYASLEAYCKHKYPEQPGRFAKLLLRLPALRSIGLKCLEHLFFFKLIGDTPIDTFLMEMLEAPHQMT

[2] = molecular target: T2, Retinoic acid receptor RXR-alpha/Retinoic acid receptor beta (Homo sapiens, UniProt P10826); assay: Displacement of [3H]-TTNPB from RARbeta/RXRalpha (unknown origin) expressed in baculovirus expression system by scintillation proximity assay
T2 sequence (P10826 whole entry): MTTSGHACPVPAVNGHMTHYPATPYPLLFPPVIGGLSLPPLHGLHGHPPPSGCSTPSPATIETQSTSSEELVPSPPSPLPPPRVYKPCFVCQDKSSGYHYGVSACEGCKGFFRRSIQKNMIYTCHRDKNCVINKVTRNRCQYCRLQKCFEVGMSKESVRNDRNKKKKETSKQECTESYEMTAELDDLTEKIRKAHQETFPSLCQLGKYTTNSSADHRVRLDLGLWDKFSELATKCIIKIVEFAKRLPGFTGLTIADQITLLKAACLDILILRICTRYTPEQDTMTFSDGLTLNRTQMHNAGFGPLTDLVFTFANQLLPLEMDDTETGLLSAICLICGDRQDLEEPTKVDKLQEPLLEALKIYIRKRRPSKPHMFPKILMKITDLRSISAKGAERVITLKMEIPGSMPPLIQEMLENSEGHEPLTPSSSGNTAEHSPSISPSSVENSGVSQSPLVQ
T2 sequence (P19793 whole entry): T1 sequence (P19793 whole entry)

[3] = molecular target: T3, Retinoic acid receptor alpha/Retinoid X receptor alpha (Homo sapiens, UniProt P10276); assay: Displacement of [3H]-TTNPB from RARalpha/RXRalpha (unknown origin) expressed in baculovirus expression system by scintillation proximity assay
T3 sequence (P10276 whole entry): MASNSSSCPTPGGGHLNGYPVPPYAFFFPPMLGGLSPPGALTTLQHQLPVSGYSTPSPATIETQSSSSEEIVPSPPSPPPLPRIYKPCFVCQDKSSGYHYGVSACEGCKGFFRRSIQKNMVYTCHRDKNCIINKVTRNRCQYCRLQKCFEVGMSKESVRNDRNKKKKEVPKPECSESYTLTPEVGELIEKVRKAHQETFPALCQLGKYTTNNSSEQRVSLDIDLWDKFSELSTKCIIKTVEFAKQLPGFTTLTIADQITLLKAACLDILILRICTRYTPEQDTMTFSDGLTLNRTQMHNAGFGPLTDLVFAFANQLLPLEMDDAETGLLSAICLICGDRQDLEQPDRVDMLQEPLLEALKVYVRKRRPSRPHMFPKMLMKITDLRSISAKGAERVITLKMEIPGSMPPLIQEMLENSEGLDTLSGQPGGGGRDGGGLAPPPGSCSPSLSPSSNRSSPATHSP
T3 sequence (P19793 whole entry): T1 sequence (P19793 whole entry)

[4] = species: Homo sapiens; assay: Selectivity index, ratio of Ki for RARbeta/RXRalpha (unknown origin) to Ki for RARgamma/RXRalpha (unknown origin) expressed in baculovirus expression system
[5] = molecular target: T4, Retinoic acid receptor gamma (Homo sapiens) (UniProt P13631); assay: Antagonist activity at RARgamma-LBD (unknown origin) expressed in HEK-293 cells assessed as inhibition of ATRA induced Gal4/luciferase gene expression after 24 hrs; format: cell-based; details: HEK293
T4 sequence (whole entry): T1 sequence (P13631 whole entry)

[6] = Selectivity index, ratio of Ki for RARalpha/RXRalpha (unknown origin) to Ki for RARgamma/RXRalpha (unknown origin) expressed in baculovirus expression system; design: species or system Homo sapiens
[7] = molecular target: T4, Retinoic acid receptor gamma (Homo sapiens); assay: Antagonist activity at RARgamma-LBD (unknown origin) expressed in HEK-293 cells assessed as inhibition of ATRA induced Gal4/luciferase gene expression after 24 hrs relative to ATRA; format: cell-based; details: HEK293
[8] = Solubility of the compound in simulated intestinal fluid; format: ADME
[9] = AUC in rat at 10 mg/kg, po administered for 14 days; format: ADME, organism-based; details: in vivo
[10] = Oral bioavailability in rat at 10 mg/kg measured up to 14 days; format: ADME, organism-based; details: in vivo
[11] = AUC in rat at 30 mg/kg, po administered for 14 days; format: ADME, organism-based; details: in vivo
[12] = AUC in rat at 0.72 mg/kg, po administered for 14 days; format: ADME, organism-based; details: in vivo
[13] = test system: Rattus norvegicus; assay: Analgesic activity in MIA-induced osteoarthritis-like joint pain rat model assessed as reduction in differential weight bearing between contralateral and ipsilateral limbs administered on day 9 post MIA challenge as single oral dose; format: functional; details: 216 h
In short: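 Rats received a single intraarticular injection of mono-iodoacetate into one hind limb joint. Joint pain read as differential weight bearing between contralateral and ipsilateral limbs. Compound given as a single oral dose on the day of testing. ED50 derived from the dose-response.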

[14] = molecular target: T5, Retinoic acid receptor beta (Homo sapiens) (UniProt P10826); assay: Antagonist activity at RARbeta-LBD (unknown origin) expressed in HEK-293 cells assessed as inhibition of ATRA induced Gal4/luciferase gene expression after 24 hrs; format: cell-based; details: HEK293
T5 sequence (whole entry): T2 sequence (P10826 whole entry)

[15] = test system: Rattus norvegicus; assay: Toxicity in rat assessed as testicular degeneration at 30 mg/kg, po administered for 14 days; format: organism-based; details: in vivo, 336 h
[16] = test system: Rattus norvegicus; assay: Toxicity in rat assessed as testicular degeneration at 10 mg/kg, po administered for 14 days; format: organism-based; details: in vivo, 336 h
[17] = molecular target: T6, Retinoic acid receptor alpha (Homo sapiens, UniProt P10276); assay: Antagonist activity at RARalpha-LBD (unknown origin) expressed in HEK-293 cells assessed as inhibition of ATRA induced Gal4/luciferase gene expression after 24 hrs; format: cell-based, HEK293
T6 sequence (P10276 whole entry): T3 sequence (P10276 whole entry)

Row | Structure (SMILES) | Ki [1] | Ki [2] | Ki [3] | Ratio Ki [4] | Kb [5] | Ratio Ki [6] | Imax [7] | solubility ([8]; simulated gi fluid) | AUC at 336 h [9] | bioavailability [10] | AUC at 336 h [11] | AUC at 336 h [12] | ED50 [13] | Kb [14] | Activity [15] | Activity [16] | Kb [17] | solubility ([8]; simulated intestinal fluid, read-out: solubility)
1 | CC(C)(C)c1cc(-c2cc(-c3ccc(C(=O)O)cc3)nn2-c2ccc(C(=O)N3CCOCC3)cc2)cc(C(C)(C)C)c1 | 2.3 nM | > 2980 nM | > 1700 nM | > 1320 | 7.2 nM | >752 | > 100% | – | – | – | – | – | – | – | – | – | – | –
2 | CC1(C)CC=C(c2ccccc2)c2cc(/C=C/c3ccc(C(=O)O)cc3)ccc21 | 17.3 nM | – | 7.7 nM | – | 18.5 nM | – | > 100% | – | – | – | – | – | – | – | – | – | – | –
3 | CC1(C)CCC(C)(C)c2cc(-c3cc(-c4ccc(C(=O)O)cc4)nn3-c3ccc(S(C)(=O)=O)cc3)ccc21 | 0.27 nM | 5.2 nM | 2.8 nM | 10 | 2.2 nM | 10 | > 100% | – | – | – | – | – | – | – | – | – | – | –
4 | CC(C)(C)c1cc(-c2cc(-c3ccc(C(=O)O)cc3)nn2-c2ccc(C(N)=O)cc2)cc(C(C)(C)C)c1 | 1.4 nM | > 2980 nM | > 1700 nM | > 2210 | 14.7 nM | >1259 | 79% | – | – | – | – | – | – | – | – | – | – | –
5 | CC(C)(C)c1cc(-c2cc(-c3ccc(C(=O)O)cc3)nn2-c2ccc(S(C)(=O)=O)cc2)cc(C(C)(C)C)c1 | 4.4 nM | 995 nM | 461 nM | 228 | 13.5 nM | 106 | > 100% | < 0.1 µg/mL | – | – | – | – | – | – | – | – | – | –
6 | CN1CCN(C(=O)c2ccc(-n3nc(-c4ccc(C(=O)O)cc4)cc3-c3cc(C(C)(C)C)cc(C(C)(C)C)c3)cc2)CC1 | 1.1 nM | > 2980 nM | > 1700 nM | > 2730 | 7.1 nM | >1560 | > 100% | – | 9100 ng·h/mL | 26% | 36800 ng·h/mL | 154 ng·h/mL | 0.724 mg/kg | 1510 nM | Toxic | Non-toxic | > 4440 nM | > 1000 µg/mL
7 | CC(C)(C)c1cccc(-c2cc(-c3ccc(C(=O)O)cc3)nn2-c2ccc(S(C)(=O)=O)cc2)c1 | 1.1 nM | 4.3 nM | 1.8 nM | – | – | 1.6 | – | – | – | – | – | – | – | – | – | – | – | –
8 | Cc1cc(-c2cc(-c3ccc(C(=O)O)cc3)nn2-c2ccc(S(C)(=O)=O)cc2)cc(C(C)(C)C)c1 | 1.1 nM | 10 nM | 6.2 nM | – | – | 5.6 | – | – | – | – | – | – | – | – | – | – | – | –
9 | CC(C)c1cc(-c2cc(-c3ccc(C(=O)O)cc3)nn2-c2ccc(S(C)(=O)=O)cc2)cc(C(C)(C)C)c1 | 1.6 nM | 131 nM | 87 nM | – | – | 54 | – | – | – | – | – | – | – | – | – | – | – | –
10 | CN(C)C(=O)c1ccc(-n2nc(-c3ccc(C(=O)O)cc3)cc2-c2cc(C(C)(C)C)cc(C(C)(C)C)c2)cc1 | 2.2 nM | > 2980 nM | > 1700 nM | > 1340 | 21.3 nM | >766 | > 100% | – | – | – | – | – | – | – | – | – | – | –
11 | CN(C)S(=O)(=O)c1ccc(-n2nc(-c3ccc(C(=O)O)cc3)cc2-c2cc(C(C)(C)C)cc(C(C)(C)C)c2)cc1 | 4.1 nM | > 2980 nM | > 1700 nM | > 725 | 11.1 nM | >414 | > 100% | – | – | – | – | – | – | – | – | – | – | –
